Experimental data: ChEMBL document CHEMBL3352626, “Synthesis and biological evaluation of novel oxindole-based RTK inhibitors as anti-cancer agents” (Bioorg Med Chem, 2014)
Calls of active or inactive are those of the source. The rule behind the calls is not given here.

Experiments:
NCI-H1975 = assay: Antiproliferative activity against human NCI-H1975 cells at 10 uM after 72 hrs by MTS assay; type: functional
Procedure, shortened: (§1)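 Single-concentration screen. Cells at 4 × 10^4 cells/ml, seeded and incubated overnight, then given 10 µM compound in DMSO for 72 h (37 °C, 5% CO2), with DMSO-only controls. MTS added for 4 h and A490 read. Percent inhibition = (1 − OD490 treated/OD490 control) × 100, from triplicate experiments.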

A549 [1] = assay: Antiproliferative activity against human A549 cells at 10 uM after 72 hrs by MTS assay; type: functional
U-251 = assay: Antiproliferative activity against human U251 cells at 10 uM after 72 hrs by MTS assay; type: functional; procedure, shortened: as §1
[2] = Antiproliferative activity against human SGC7901 cells at 10 uM after 72 hrs by MTS assay; type: functional, SGC-7901
[3] = Antiproliferative activity against human Bel7402 cells at 10 uM after 72 hrs by MTS assay; type: functional, Bel-7402
[4] = Antiproliferative activity against human HCC827 cells at 10 uM after 72 hrs by MTS assay; type: functional
[5] = Antiproliferative activity against human H460 cells at 10 uM after 72 hrs by MTS assay; type: functional, NCI-H460
[6] = Antiproliferative activity against human PM8910 cells at 10 uM after 72 hrs by MTS assay; type: functional
[7] = Antiproliferative activity against human SKBR3 cells at 10 uM after 72 hrs by MTS assay; type: functional, SK-BR-3; procedure, shortened: as §1
[8] = Antiproliferative activity against human PM8910 cells after 72 hrs by MTS assay; type: functional, cell-based; details: PM8910, 72 h
Procedure, shortened: (§2)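 Cells at 4 × 10^4 cells/ml, seeded and left overnight, then exposed in triplicate to 30, 10, 3, 1, 0.3 and 0.1 µM compound in DMSO for 72 h at 37 °C under 5% CO2. MTS dye added for 4 h and absorbance read at 490 nm. Inhibition = (1 − OD treated/OD DMSO control) × 100. IC50 derived from the dilution series.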

[9] = Antiproliferative activity against human HCC827 cells after 72 hrs by MTS assay; type: functional, cell-based; details: HCC827, 72 h; procedure, shortened: as §2
[10] = Antiproliferative activity against human SGC7901 cells after 72 hrs by MTS assay; type: functional, cell-based; details: SGC-7901, 72 h; procedure, shortened: as §2
[11] = Antiproliferative activity against human Bel7402 cells after 72 hrs by MTS assay; type: functional, cell-based; details: Bel-7402, 72 h; procedure, shortened: as §2
A549 [12] = assay: Antiproliferative activity against human A549 cells after 72 hrs by MTS assay; type: functional, cell-based; details: A549, 72 h; procedure, shortened: as §2
[13] = Antiproliferative activity against human H460 cells after 72 hrs by MTS assay; type: functional, cell-based; details: NCI-H460, 72 h; procedure, shortened: as §2
[14] = Antiproliferative activity against rat NRK-52E cells after 72 hrs by MTS assay; type: cell-based
[15] = molecular target: T1, Mast/stem cell growth factor receptor Kit (Homo sapiens, UniProt P10721); assay: Inhibition of recombinant c-Kit (unknown origin) at 10 uM after 1 hr by microfluidic assay
T1 sequence (P10721 whole entry): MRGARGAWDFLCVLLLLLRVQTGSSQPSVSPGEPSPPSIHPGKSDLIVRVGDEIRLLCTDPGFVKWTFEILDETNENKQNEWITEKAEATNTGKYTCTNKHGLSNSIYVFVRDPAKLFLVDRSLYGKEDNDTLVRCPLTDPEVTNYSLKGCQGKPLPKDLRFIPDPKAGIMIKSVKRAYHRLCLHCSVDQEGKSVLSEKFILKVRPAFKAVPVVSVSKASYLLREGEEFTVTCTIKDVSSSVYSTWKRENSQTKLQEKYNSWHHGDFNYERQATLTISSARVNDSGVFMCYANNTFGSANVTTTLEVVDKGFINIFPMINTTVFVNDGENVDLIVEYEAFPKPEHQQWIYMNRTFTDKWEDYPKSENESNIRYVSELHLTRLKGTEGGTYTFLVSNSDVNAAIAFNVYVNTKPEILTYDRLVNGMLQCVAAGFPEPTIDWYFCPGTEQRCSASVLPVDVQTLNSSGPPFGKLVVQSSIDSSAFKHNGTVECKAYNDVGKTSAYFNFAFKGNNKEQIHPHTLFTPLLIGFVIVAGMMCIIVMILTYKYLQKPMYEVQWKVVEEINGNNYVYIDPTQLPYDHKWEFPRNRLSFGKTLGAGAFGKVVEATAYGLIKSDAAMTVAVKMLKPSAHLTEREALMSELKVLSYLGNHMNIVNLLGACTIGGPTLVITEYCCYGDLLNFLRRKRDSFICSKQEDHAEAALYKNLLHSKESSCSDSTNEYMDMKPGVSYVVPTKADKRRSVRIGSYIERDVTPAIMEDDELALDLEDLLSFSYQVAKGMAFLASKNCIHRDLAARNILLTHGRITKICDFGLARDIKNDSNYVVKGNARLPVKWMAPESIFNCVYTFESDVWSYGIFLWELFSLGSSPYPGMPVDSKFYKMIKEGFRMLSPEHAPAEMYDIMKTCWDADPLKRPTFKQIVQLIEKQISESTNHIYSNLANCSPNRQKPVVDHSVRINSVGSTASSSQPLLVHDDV
Procedure, shortened: (§3)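 Caliper microfluidic mobility-shift assay using recombinant kinases from Carna. Enzyme, substrate, ATP (at Km) and compound reacted for 1 h, then stopped with EDTA. Substrate-to-phosphoproduct conversion read on EZ Reader II. Percent inhibition calculated relative to no-enzyme blanks and full-reaction wells, each containing 2.5% DMSO.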

[16] = molecular target: Platelet-derived growth factor receptor beta (Homo sapiens) (UniProt P09619); assay: Inhibition of recombinant PDGFRb (unknown origin) at 10 uM after 1 hr by microfluidic assay; procedure, shortened: as §3
Sequence of Platelet-derived growth factor receptor beta (Homo sapiens) (P09619 whole entry): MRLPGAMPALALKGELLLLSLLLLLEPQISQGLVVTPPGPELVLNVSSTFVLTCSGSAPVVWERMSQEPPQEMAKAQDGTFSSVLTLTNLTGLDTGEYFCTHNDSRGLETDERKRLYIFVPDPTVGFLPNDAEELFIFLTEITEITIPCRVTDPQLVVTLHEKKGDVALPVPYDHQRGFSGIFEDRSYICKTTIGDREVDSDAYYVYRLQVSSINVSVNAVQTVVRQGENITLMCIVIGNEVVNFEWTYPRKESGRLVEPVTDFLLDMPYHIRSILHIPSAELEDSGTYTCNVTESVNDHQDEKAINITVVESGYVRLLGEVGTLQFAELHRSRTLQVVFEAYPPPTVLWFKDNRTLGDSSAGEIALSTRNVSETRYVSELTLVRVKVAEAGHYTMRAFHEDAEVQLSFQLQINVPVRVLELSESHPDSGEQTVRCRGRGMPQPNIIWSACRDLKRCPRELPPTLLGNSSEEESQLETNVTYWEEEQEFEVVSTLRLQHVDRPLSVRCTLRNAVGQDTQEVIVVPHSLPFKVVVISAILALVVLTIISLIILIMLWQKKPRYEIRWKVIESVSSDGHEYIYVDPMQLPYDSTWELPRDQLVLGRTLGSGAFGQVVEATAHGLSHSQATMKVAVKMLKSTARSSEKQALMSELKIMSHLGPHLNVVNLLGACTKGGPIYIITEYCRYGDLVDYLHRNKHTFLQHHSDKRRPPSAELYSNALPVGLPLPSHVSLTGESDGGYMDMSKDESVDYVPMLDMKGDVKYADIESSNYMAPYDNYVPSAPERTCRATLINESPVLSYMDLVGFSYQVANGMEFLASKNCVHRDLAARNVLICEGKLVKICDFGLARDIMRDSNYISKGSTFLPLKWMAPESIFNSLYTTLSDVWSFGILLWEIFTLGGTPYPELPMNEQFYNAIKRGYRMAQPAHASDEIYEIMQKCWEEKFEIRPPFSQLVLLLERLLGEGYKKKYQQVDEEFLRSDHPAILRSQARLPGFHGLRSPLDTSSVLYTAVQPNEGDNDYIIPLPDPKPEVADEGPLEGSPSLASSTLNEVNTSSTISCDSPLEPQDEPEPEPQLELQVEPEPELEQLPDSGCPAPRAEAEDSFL

[17] = molecular target: Vascular endothelial growth factor receptor 2 (Homo sapiens) (UniProt P35968); assay: Inhibition of recombinant KDR (unknown origin) at 10 uM after 1 hr by microfluidic assay; procedure, shortened: as §3
Sequence of Vascular endothelial growth factor receptor 2 (Homo sapiens) (P35968 whole entry): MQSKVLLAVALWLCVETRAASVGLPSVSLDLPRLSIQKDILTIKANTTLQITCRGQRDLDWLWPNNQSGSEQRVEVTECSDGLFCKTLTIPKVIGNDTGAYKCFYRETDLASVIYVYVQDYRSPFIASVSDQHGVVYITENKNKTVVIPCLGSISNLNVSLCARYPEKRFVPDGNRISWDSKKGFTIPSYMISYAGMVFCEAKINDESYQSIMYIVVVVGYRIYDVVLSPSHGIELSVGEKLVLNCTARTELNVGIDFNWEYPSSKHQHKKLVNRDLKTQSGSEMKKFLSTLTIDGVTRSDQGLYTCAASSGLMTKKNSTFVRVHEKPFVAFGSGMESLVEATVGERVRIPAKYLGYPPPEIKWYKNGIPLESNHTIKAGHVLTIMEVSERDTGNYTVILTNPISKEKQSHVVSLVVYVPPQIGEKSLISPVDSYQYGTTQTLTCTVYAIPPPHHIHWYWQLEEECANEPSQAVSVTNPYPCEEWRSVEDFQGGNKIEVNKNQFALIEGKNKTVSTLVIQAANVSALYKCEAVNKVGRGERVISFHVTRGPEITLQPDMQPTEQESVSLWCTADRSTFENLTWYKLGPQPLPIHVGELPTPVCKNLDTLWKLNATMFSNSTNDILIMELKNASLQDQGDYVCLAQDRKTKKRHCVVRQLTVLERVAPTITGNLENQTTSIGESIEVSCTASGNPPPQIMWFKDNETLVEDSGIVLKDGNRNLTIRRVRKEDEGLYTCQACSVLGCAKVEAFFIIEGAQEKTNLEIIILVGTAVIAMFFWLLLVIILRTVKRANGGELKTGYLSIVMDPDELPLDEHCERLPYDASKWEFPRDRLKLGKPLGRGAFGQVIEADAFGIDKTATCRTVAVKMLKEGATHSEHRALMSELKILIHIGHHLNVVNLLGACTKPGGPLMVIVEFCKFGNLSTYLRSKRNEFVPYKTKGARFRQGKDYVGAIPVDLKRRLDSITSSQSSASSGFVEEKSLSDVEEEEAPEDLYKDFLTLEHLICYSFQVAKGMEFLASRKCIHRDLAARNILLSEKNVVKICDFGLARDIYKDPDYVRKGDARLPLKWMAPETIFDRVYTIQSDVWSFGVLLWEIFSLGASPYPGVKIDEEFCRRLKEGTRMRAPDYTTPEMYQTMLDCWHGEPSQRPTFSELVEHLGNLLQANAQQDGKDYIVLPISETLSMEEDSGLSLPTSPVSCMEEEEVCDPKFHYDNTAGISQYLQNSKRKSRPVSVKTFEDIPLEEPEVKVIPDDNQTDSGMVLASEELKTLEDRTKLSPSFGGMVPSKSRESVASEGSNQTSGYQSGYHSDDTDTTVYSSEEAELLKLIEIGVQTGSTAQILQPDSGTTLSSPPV

Aurora kinase B [18] = molecular target: T2, Aurora kinase B (Homo sapiens, UniProt Q96GD4); assay: Inhibition of recombinant Aur B (unknown origin) at 10 uM after 1 hr by microfluidic assay; procedure, shortened: as §3
T2 sequence (Q96GD4 whole entry): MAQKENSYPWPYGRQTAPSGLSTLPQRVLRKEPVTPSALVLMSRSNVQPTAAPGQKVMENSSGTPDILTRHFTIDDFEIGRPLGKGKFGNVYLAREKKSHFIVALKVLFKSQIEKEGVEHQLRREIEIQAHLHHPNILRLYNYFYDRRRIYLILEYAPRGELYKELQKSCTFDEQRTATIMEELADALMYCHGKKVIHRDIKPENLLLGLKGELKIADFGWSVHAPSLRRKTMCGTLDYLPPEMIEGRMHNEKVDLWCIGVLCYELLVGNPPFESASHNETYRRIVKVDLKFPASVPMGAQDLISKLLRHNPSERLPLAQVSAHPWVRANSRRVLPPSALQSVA

[19] = molecular target: T3, Serine/threonine-protein kinase Sgk1 (Homo sapiens) (UniProt O00141); assay: Inhibition of recombinant SGK1 (unknown origin) at 10 uM after 1 hr by microfluidic assay; procedure, shortened: as §3
T3 sequence (whole entry): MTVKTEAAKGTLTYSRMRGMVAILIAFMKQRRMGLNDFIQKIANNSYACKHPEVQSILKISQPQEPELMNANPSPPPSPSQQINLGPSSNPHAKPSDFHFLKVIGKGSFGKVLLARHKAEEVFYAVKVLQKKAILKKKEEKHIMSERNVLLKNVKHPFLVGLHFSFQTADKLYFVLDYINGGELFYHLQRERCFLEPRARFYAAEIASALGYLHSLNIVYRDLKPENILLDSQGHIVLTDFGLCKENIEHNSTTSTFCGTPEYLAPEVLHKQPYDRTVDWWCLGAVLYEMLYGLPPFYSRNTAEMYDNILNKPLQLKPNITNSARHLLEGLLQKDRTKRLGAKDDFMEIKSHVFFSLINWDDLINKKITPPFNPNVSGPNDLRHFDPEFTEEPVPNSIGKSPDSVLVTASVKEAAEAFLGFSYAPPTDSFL

[20] = molecular target: Epidermal growth factor receptor (Homo sapiens) (UniProt P00533); assay: Inhibition of recombinant EGFR (unknown origin) at 10 uM after 1 hr by microfluidic assay; procedure, shortened: as §3
Sequence of Epidermal growth factor receptor (Homo sapiens) (P00533 whole entry): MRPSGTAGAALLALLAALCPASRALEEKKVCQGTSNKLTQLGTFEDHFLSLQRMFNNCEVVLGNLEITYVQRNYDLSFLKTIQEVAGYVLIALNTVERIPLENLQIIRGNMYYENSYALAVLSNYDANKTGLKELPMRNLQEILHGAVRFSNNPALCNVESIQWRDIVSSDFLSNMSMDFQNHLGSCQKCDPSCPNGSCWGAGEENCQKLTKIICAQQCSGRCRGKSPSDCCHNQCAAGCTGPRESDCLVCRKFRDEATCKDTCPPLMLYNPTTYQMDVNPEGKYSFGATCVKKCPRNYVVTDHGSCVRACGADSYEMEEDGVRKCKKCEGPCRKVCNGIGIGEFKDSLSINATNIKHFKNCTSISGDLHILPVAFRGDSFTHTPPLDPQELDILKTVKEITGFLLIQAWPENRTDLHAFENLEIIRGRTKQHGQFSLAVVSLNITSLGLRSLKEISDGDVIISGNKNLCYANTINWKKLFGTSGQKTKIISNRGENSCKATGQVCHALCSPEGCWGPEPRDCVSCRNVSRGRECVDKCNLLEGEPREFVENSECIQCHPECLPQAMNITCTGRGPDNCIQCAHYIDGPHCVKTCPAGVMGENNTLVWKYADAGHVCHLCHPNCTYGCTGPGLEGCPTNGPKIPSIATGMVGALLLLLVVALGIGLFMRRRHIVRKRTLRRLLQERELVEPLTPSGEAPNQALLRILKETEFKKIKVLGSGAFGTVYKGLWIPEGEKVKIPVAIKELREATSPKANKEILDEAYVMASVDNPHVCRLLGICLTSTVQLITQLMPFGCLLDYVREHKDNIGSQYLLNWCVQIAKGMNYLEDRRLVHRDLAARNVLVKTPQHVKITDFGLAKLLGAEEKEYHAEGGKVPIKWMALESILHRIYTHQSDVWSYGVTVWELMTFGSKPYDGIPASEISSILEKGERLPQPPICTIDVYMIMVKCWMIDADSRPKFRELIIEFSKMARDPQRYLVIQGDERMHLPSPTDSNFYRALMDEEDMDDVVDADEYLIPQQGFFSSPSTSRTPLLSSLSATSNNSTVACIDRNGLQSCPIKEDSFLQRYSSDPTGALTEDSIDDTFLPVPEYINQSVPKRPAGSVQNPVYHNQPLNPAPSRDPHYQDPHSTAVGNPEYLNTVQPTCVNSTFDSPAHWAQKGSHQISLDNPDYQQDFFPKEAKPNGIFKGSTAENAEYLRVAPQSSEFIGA

[21] = molecular target: T1, Mast/stem cell growth factor receptor Kit; assay: Inhibition of recombinant c-Kit (unknown origin) at 1 uM after 1 hr by microfluidic assay; procedure, shortened: as §3
[22] = molecular target: Platelet-derived growth factor receptor beta (Homo sapiens) (UniProt P09619); assay: Inhibition of recombinant PDGFRb (unknown origin) at 1 uM after 1 hr by microfluidic assay; procedure, shortened: as §3
[23] = molecular target: Vascular endothelial growth factor receptor 2 (Homo sapiens) (UniProt P35968); assay: Inhibition of recombinant KDR (unknown origin) at 1 uM after 1 hr by microfluidic assay; procedure, shortened: as §3
Aurora kinase B [24] = molecular target: T2, Aurora kinase B; assay: Inhibition of recombinant Aur B (unknown origin) at 1 uM after 1 hr by microfluidic assay; procedure, shortened: as §3
[25] = molecular target: T3, Serine/threonine-protein kinase Sgk1 (Homo sapiens); assay: Inhibition of recombinant SGK1 (unknown origin) at 1 uM after 1 hr by microfluidic assay; procedure, shortened: as §3
[26] = molecular target: Epidermal growth factor receptor (Homo sapiens) (UniProt P00533); assay: Inhibition of recombinant EGFR (unknown origin) at 1 uM after 1 hr by microfluidic assay; procedure, shortened: as §3
[27] = molecular target: T1, Mast/stem cell growth factor receptor Kit; assay: Inhibition of recombinant c-Kit (unknown origin) at 0.1 uM after 1 hr by microfluidic assay; procedure, shortened: as §3
[28] = molecular target: Platelet-derived growth factor receptor beta (Homo sapiens) (UniProt P09619); assay: Inhibition of recombinant PDGFRb (unknown origin) at 0.1 uM after 1 hr by microfluidic assay; procedure, shortened: as §3
[29] = molecular target: Vascular endothelial growth factor receptor 2 (Homo sapiens) (UniProt P35968); assay: Inhibition of recombinant KDR (unknown origin) at 0.1 uM after 1 hr by microfluidic assay; procedure, shortened: as §3
Aurora kinase B [30] = molecular target: T2, Aurora kinase B; assay: Inhibition of recombinant Aur B (unknown origin) at 0.1 uM after 1 hr by microfluidic assay; procedure, shortened: as §3
[31] = molecular target: T3, Serine/threonine-protein kinase Sgk1 (Homo sapiens); assay: Inhibition of recombinant SGK1 (unknown origin) at 0.1 uM after 1 hr by microfluidic assay; procedure, shortened: as §3
[32] = molecular target: Epidermal growth factor receptor (Homo sapiens) (UniProt P00533); assay: Inhibition of recombinant EGFR (unknown origin) at 0.1 uM after 1 hr by microfluidic assay; procedure, shortened: as §3
[33] = molecular target: T1, Mast/stem cell growth factor receptor Kit; assay: Inhibition of recombinant c-Kit (unknown origin) after 1 hr by microfluidic assay; procedure, shortened: as §3
Aurora kinase B [34] = molecular target: T2, Aurora kinase B; assay: Inhibition of recombinant Aur B (unknown origin) after 1 hr by microfluidic assay; procedure, shortened: as §3
A549 [35] = assay: Cell cycle arrest at G1 phase in human A549 cells at 5 to 10 uM after 24 hrs by flow cytometry; type: functional, cell-based
Procedure, shortened: (§4)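 Cells seeded in 60 mm plates, treated for 24 h, washed twice in PBS and fixed in ice-cold 75% ethanol. Stained overnight at 4 °C with PI ([…]) containing RNase 180 U/ml, 0.15% Triton X-100 and polyethylene glycol in 4 mmol/l citrate, pH 7.8. DNA content measured by FACScan flow cytometry against a DMSO group. Mean ± SEM of three independent experiments.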

A549 [36] = assay: Cell cycle arrest in human A549 cells assessed as reduction of cells in S phase at 5 to 10 uM after 24 hrs by flow cytometry; type: functional, cell-based; procedure, shortened: as §4
[37] = Cell cycle arrest at G1 phase in human PM8910 cells at 5 to 10 uM after 24 hrs by flow cytometry; type: functional, cell-based; procedure, shortened: as §4
[38] = Cell cycle arrest in human PM8910 cells assessed as reduction of cells in S phase at 5 to 10 uM after 24 hrs by flow cytometry; type: functional, cell-based; procedure, shortened: as §4
[39] = Cell cycle arrest at G1 phase in human SGC7901 cells at 5 to 10 uM after 24 hrs by flow cytometry; type: functional, cell-based; details: SGC-7901; procedure, shortened: as §4
[40] = Cell cycle arrest in human SGC7901 cells assessed as reduction of cells in S phase at 5 to 10 uM after 24 hrs by flow cytometry; type: functional, cell-based; details: SGC-7901; procedure, shortened: as §4

Question: Which results are given for `C=CC(=O)N1CCN(c2ccc(/C=C3\C(=O)Nc4ccccc43)cc2)CC1`?
Answer: Activity (NCI-H1975): 60.01%; Activity (A549 [1]): 50.28%; Activity (U-251): 31.7%; Activity [2]: 55.46%; Activity [3]: 55.06%; Activity [4]: 57.19%; Activity [5]: 71.31%; Activity [6]: 59.52%; Activity [7]: 27.99%; IC50 [8]: 6.74 µM; IC50 [9]: 7 µM; IC50 [10]: 9.75 µM; IC50 [11]: 7.68 µM; IC50 (A549 [12]): 10.1 µM; IC50 [13]: 11.5 µM; IC50 [14]: 28.8 µM; inhibition [15]: 88.2%; inhibition [16]: 61.8%; inhibition [17]: 30.6%; inhibition (Aurora kinase B [18]): 93.5%; inhibition [19]: 90.7%; inhibition [20]: 75.4%; inhibition [21]: 55.3%; inhibition [22]: 26.2%; inhibition [23]: 7.2%; inhibition (Aurora kinase B [24]): 41.6%; inhibition [25]: 38.3%; inhibition [26]: 30.1%; inhibition [27]: 19.1%; inhibition [28]: 0.4%; inhibition [29]: 13.4%; inhibition (Aurora kinase B [30]): 4.5%; inhibition [31]: 2.2%; inhibition [32]: 14.9%; IC50 [33]: 0.128 µM; IC50 (Aurora kinase B [34]): 2.21 µM; Activity (A549 [35]): Active; Activity (A549 [36]): Active; Activity [37]: Active; Activity [38]: Active; Activity [39]: Active; Activity [40]: Active
